Source: ChEMBL document CHEMBL3112475, “Synthesis of novel ring-A fused hybrids of oleanolic acid with capabilities to arrest cell cycle and induce apoptosis in breast cancer cells” (Eur J Med Chem, 2014)
Active and inactive are the calls of the source. No cut-off for these calls is given here.

Key:
MCF7 [1] = experiment: Cytotoxicity against human MCF7 cells after 48 hrs by MTT assay; format: functional, cell-based; settings: MCF7, 48 h
In short: (§1)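 1 × 10⁴ cells, counted by trypan blue exclusion, were incubated in 96-well plates with a concentration series for 48 h at 37 °C in DMEM with 10% FBS. MTT reagent (5 mg/ml) was added and absorbance read at 570 nm. IC50 was taken from a plot of % viability versus control against concentration. Compounds were first screened at 100 µM, and only those giving ≥50% cytotoxicity went to dose-response.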

MDA-MB-231 = experiment: Cytotoxicity against human MDA-MB-231 cells after 48 hrs by MTT assay; format: functional, cell-based; settings: MDA-MB-231, 48 h; in short: as §1
HeLa = experiment: Cytotoxicity against human HeLa cells after 48 hrs by MTT assay; format: functional, cell-based; in short: as §1
PC-3 = experiment: Cytotoxicity against human PC3 cells after 48 hrs by MTT assay; format: functional, cell-based; settings: PC-3, 48 h; in short: as §1
MDA-MB-453 = experiment: Cytotoxicity against human MDA-MB-453 cells after 48 hrs by MTT assay; format: functional, cell-based; settings: MDA-MB-453, 48 h; in short: as §1
HT-29 = experiment: Cytotoxicity against human HT-29 cells after 48 hrs by MTT assay; format: functional, cell-based; settings: HT-29, 48 h; in short: as §1
[2] = Cytotoxicity against human ME180 cells after 48 hrs by MTT assay; format: functional, cell-based; settings: ME-180, 48 h; in short: as §1
MCF7 [3] = experiment: Induction of morphological change in human MCF7 cells assessed as cell shrinkage at 10 uM after 48 hrs by acridine orange and ethidium bromide staining based fluorescence microscopic analysis; format: functional
In short: (§2)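 MCF-7 cells were plated at 1 × 10⁶ cells/ml and treated with compound for 48 h. After acridine orange/ethidium bromide dual staining, cells were viewed 30 min later by fluorescence microscopy through a blue filter. Green homogeneous nuclei were scored as intact, condensed or fragmented chromatin as apoptotic, and orange-red nuclei as late apoptotic/necrotic. At least 200 cells were counted in random fields, and each test was done three times.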

MCF7 [4] = experiment: Induction of apoptosis in human MCF7 cells assessed as increase of late apoptotic/necrotic cells at 10 uM after 48 hrs by acridine orange and ethidium bromide staining based fluorescence microscopic analysis; format: functional, cell-based; in short: as §2
MCF7 [5] = experiment: Induction of apoptosis in human MCF7 cells assessed as increase of early apoptotic cells at 5 uM after 48 hrs by acridine orange and ethidium bromide staining based fluorescence microscopic analysis; format: functional, cell-based; in short: as §2
MCF7 [6] = experiment: Cell cycle arrest in human MCF7 cells assessed as accumulation at G0/G1 phase at 5 uM after 48 hrs by propidium iodide staining (reference value: 69.2%); format: functional
MCF7 [7] = experiment: Cell cycle arrest in human MCF7 cells assessed as accumulation at S phase at 5 uM after 48 hrs by propidium iodide staining (reference value: 10.2%); format: functional
MCF7 [8] = experiment: Cell cycle arrest in human MCF7 cells assessed as accumulation at S phase at 10 uM after 48 hrs by propidium iodide staining (reference value: 10.2%); format: functional
MCF7 [9] = experiment: Cell cycle arrest in human MCF7 cells assessed as accumulation at G0/G1 phase at 10 uM after 48 hrs by propidium iodide staining (reference value: 69.2%); format: functional
MCF7 [10] = experiment: Cell cycle arrest in human MCF7 cells assessed as accumulation at G2/M phase at 10 uM after 48 hrs by propidium iodide staining (reference value: 14.9%); format: functional
MCF7 [11] = experiment: Ratio of etoposide IC50 to compound IC50 for human MCF7 cells; format: functional
MCF7 [12] = experiment: Induction of morphological change in human MCF7 cells assessed as chromatin condensation with destructive fragmentation of nucleus at 10 uM after 48 hrs by acridine orange and ethidium bromide staining based fluorescence microscopic analysis; format: functional, cell-based; in short: as §2
MCF7 [13] = experiment: Induction of morphological change in human MCF7 cells assessed as membrane blebbing at 10 uM after 48 hrs by acridine orange and ethidium bromide staining based fluorescence microscopic analysis; format: functional, cell-based; in short: as §2
MCF7 [14] = experiment: Cell cycle arrest in human MCF7 cells assessed as accumulation at G2/M phase at 5 uM after 48 hrs by propidium iodide staining (reference value: 14.9%); format: functional

| SMILES | IC50 (MCF7 [1]) [µM] | IC50 (MDA-MB-231) [µM] | IC50 (HeLa) [µM] | IC50 (PC-3) [µM] | IC50 (MDA-MB-453) [µM] | IC50 (HT-29) [µM] | IC50 [2] [µM] | Activity (MCF7 [3]) | Activity (MCF7 [4]) | Activity (MCF7 [5]) | Activity (MCF7 [6]) [%] | Activity (MCF7 [7]) [%] | Activity (MCF7 [8]) [%] | Activity (MCF7 [9]) [%] | Activity (MCF7 [10]) [%] | Ratio IC50 (MCF7 [11]) | Activity (MCF7 [12]) | Activity (MCF7 [13]) | Activity (MCF7 [14]) [%] |
| --- | --- | --- | --- | --- | --- | --- | --- | --- | --- | --- | --- | --- | --- | --- | --- | --- | --- | --- | --- |
| COC(=O)[C@]12CCC(C)(C)C[C@H]1C1=CC[C@@H]3[C@@]4(C)Cc5c(-c6ccccc6)nc(=O)[nH]c5C(C)(C)[C@@H]4CC[C@@]3(C)[C@]1(C)CC2 | 78.9 | > 100 | > 100 | 87.4 | 96.7 | > 100 | > 100 | – | – | – | – | – | – | – | – | – | – | – | – |
| COC(=O)[C@]12CCC(C)(C)C[C@H]1C1=CC[C@@H]3[C@@]4(C)C[C@@H]5C(=NN[C@H]5c5ccccc5)C(C)(C)[C@@H]4CC[C@@]3(C)[C@]1(C)CC2 | 96.6 | > 100 | > 100 | > 100 | > 100 | > 100 | > 100 | – | – | – | – | – | – | – | – | – | – | – | – |
| COC(=O)[C@]12CCC(C)(C)C[C@H]1C1=CC[C@@H]3[C@@]4(C)Cc5c(nn(-c6ccccc6)c5-c5ccccc5)C(C)(C)[C@@H]4CC[C@@]3(C)[C@]1(C)CC2 | > 100 | > 100 | > 100 | > 100 | > 100 | > 100 | > 100 | – | – | – | – | – | – | – | – | – | – | – | – |
| COC(=O)[C@]12CCC(C)(C)C[C@H]1C1=CC[C@@H]3[C@@]4(C)C/C(=C\c5ccccc5)C(=O)C(C)(C)[C@@H]4CC[C@@]3(C)[C@]1(C)CC2 | 71.7 | > 100 | > 100 | > 100 | > 100 | > 100 | > 100 | – | – | – | – | – | – | – | – | – | – | – | – |
| COC(=O)[C@]12CCC(C)(C)C[C@H]1C1=CC[C@@H]3[C@@]4(C)Cc5c(-c6ccccc6)nc(N)nc5C(C)(C)[C@@H]4CC[C@@]3(C)[C@]1(C)CC2 | 10.6 | 16.3 | 45.1 | 75.3 | 12.6 | 30.7 | 16.7 | Active | Active | Active | 62.4 | 13 | 19.8 | 59.4 | 14.2 | 2 | Active | Active | 17.8 |
| COc1cccc2c1C(=O)c1c(O)c3c(c(O)c1C2=O)C[C@@](O)(C(=O)CO)C[C@@H]3O[C@H]1C[C@H](N)[C@H](O)[C@H](C)O1 [DOXORUBICIN] | – | – | 0.36 | 0.19 | 1.99 | – | 0.39 | – | – | – | – | – | – | – | – | – | – | – | – |
| CC1(C)CC[C@]2(C(=O)O)CC[C@]3(C)C(=CC[C@@H]4[C@@]5(C)CC[C@H](O)C(C)(C)[C@@H]5CC[C@]43C)[C@@H]2C1 [OLEANOLIC_ACID] | > 100 | > 100 | > 100 | > 100 | > 100 | > 100 | > 100 | – | – | – | – | – | – | – | – | – | – | – | – |
| COC(=O)[C@]12CCC(C)(C)C[C@H]1C1=CC[C@@H]3[C@@]4(C)Cc5c(-c6ccccc6)nc(=S)[nH]c5C(C)(C)[C@@H]4CC[C@@]3(C)[C@]1(C)CC2 | 30.9 | 75.5 | 75.4 | > 100 | 40.6 | 69 | > 100 | – | – | – | – | – | – | – | – | – | – | – | – |
| COC(=O)[C@]12CCC(C)(C)C[C@H]1C1=CC[C@@H]3[C@@]4(C)CCC(=O)C(C)(C)[C@@H]4CC[C@@]3(C)[C@]1(C)CC2 | 78.7 | > 100 | > 100 | > 100 | > 100 | > 100 | > 100 | – | – | – | – | – | – | – | – | – | – | – | – |
| COC(=O)[C@]12CCC(C)(C)C[C@H]1C1=CC[C@@H]3[C@@]4(C)Cc5c(noc5-c5ccccc5)C(C)(C)[C@@H]4CC[C@@]3(C)[C@]1(C)CC2 | 88.2 | > 100 | > 100 | > 100 | > 100 | > 100 | > 100 | – | – | – | – | – | – | – | – | – | – | – | – |
| COc1cc([C@@H]2c3cc4c(cc3[C@@H](O[C@@H]3O[C@@H]5CO[C@@H](C)O[C@H]5[C@H](O)[C@H]3O)[C@H]3COC(=O)[C@H]23)OCO4)cc(OC)c1O [ETOPOSIDE] | 23.9 | 24.2 | 4.71 | 14.4 | – | 21.4 | 8.9 | – | – | – | – | – | – | – | – | – | – | – | – |
